According to ChEMBL document CHEMBL1133640, “Structure-activity studies including a Psi(CH(2)-NH) scan of peptide YY (PYY) active site, PYY(22-36), for interaction with rat intestinal PYY receptors: development of analogues with potent in vivo activity in the intestine” (J Med Chem, 2000):
pIC50: −log10 of the molar value. *1 amine or outer side, *2 acyl side, *3 side chain or, on linkers, in order; H or OH if unused. Where a SMILES comes first, the peptide text is derived from it. Bridges are numbered along the chain shown (N, C = ends). Roman numbers before positions name the chains, in order. Side-chain parts run from the residue outwards. [ ]: non-standard residue; d: D form. The star is where a group is joined. Argψ(CH2NH)TyrNH2 = N=C(N)NCCC[C@@H](CN[C@@H](Cc1ccc(O)cc1)C(N)=O)N*; X4 = NC(N)=NCCC[C@@H](CN([C@@H](Cc1c[nH]cn1)C(=O)[*:2])[*:1])N[*:3]; X3 = CC(C)C[C@@H](CN([C@@H](CCCNC(=N)N)C(=O)[*:2])[*:1])N[*:3]; Bip = N[C@@H](Cc1ccc(-c2ccccc2)cc1)C(=O)O

Assays:
Rattus norvegicus = test: Tested for in vivo antisecretory potency for inhibiting VIP-induced (30 micro g/kg/h) secretion in isolated jejunum in anesthetized rats.(95% CL); type: functional; conditions: read-out: ID50 (the source's name)
In short: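 Rats anesthetized, saphenous vein cannulated. Isolated jejunal loop instilled with 2000 μL fluid. At the end the loop is excised, measured and weighed before and after emptying. Net water flux (μL/cm/30 min) = (F-E)2000/L; negative means absorption. 6-8 animals per dose.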

[1] = target: T1, Neuropeptide Y receptor type 2 (Rattus norvegicus, UniProt Q9ERC0); test: Tested for the affinity for intestinal PYY from rat jejunum by using short circuit current (SCC) method.
[2] = target: T2, Neuropeptide Y receptor type 2 (Homo sapiens, UniProt P49146); test: Affinity against Neuropeptide Y receptor Y2 in SK-N-BE2 cell line
T2 sequence (P49146 whole entry): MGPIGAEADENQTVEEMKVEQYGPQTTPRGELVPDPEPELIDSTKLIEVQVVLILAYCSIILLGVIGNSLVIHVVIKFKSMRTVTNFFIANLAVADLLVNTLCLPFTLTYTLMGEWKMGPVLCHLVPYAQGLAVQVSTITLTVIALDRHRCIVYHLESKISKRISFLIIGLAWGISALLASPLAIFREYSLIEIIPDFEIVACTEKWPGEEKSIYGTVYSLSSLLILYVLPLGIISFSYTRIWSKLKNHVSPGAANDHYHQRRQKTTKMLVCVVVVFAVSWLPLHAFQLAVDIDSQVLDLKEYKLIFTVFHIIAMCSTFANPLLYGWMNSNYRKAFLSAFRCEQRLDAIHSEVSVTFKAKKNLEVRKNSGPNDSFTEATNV

[3] = target: Neuropeptide Y receptor type 1 (Homo sapiens, UniProt P25929); test: Affinity against Neuropeptide Y receptor Y1 in SK-N-MC cell line; type: cell-based
[4] = target: T1, Neuropeptide Y receptor type 2; test: Antisecretory potency, affinity for intestinal PYY of rat jejunum by using short circuit current (SCC) method.; type: tissue-based

T1 sequence (Q9ERC0 whole entry): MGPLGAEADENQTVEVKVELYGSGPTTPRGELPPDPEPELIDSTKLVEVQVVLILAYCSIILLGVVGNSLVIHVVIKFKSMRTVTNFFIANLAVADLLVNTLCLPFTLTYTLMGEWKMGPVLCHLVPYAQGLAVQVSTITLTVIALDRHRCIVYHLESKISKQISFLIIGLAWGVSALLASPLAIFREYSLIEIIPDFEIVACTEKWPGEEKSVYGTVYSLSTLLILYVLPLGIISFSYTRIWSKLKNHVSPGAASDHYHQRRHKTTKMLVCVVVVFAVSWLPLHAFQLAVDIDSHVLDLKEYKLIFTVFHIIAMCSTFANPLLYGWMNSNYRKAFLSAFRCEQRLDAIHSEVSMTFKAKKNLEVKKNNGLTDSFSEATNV
Sequence of Neuropeptide Y receptor type 1 (P25929 whole entry): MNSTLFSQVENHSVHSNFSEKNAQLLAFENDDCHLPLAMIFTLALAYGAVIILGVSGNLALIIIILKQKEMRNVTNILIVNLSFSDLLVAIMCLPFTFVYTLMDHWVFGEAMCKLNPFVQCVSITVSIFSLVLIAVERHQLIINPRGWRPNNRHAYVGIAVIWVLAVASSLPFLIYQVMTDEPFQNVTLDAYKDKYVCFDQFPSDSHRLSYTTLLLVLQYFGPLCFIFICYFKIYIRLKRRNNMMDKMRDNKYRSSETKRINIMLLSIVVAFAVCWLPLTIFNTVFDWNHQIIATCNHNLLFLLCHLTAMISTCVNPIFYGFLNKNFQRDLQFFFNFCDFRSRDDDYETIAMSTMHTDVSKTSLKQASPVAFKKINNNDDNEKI

Row | Compound | ED50 (Rattus norvegicus) [µmol/kg] | pIC50 [1] | pIC50 [2] | pIC50 [3] | pIC50 [4]
1 | CCCC[C@H](NC(=O)[C@H](CO)NC(=O)[C@H](C)NC(C)=O)C(=O)N[C@@H](CCCN=C(N)N)C(=O)N[C@@H](Cc1c[nH]cn1)C(=O)N[C@@H](Cc1ccc(O)cc1)C(=O)N[C@@H](CCCC)C(=O)N[C@@H](CC(N)=O)C(=O)N[C@@H](Cc1c[nH]c2ccccc12)C(=O)N[C@@H](CCC)C(=O)N[C@H](C(=O)N[C@@H](CCCN=C(N)N)C(=O)N[C@@H](CCC(N)=O)C(=O)N[C@@H](CCCN=C(N)N)C(=O)N[C@@H](Cc1ccc(O)cc1)C(N)=O)[C@@H](C)O | 1.3e-05 | – | – | – | –
2 | Ac-ASWRHYLNLVTRQRY-NH2 | – | 8.68 | – | – | –
3 | CC(=O)N[C@@H](C)C(=O)N[C@@H](CO)C(=O)N[C@@H](CC(C)C)C(=O)N[C@@H](CCCN=C(N)N)C(=O)N[C@@H](Cc1c[nH]cn1)C(=O)N[C@@H](Cc1ccc(O)cc1)C(=O)N[C@@H](CC(C)C)C(=O)N[C@@H](CC(N)=O)C(=O)N[C@@H](Cc1c[nH]c2ccccc12)C(=O)N[C@H](C(=O)N[C@H](C(=O)N[C@@H](CCCN=C(N)N)C(=O)N[C@@H](CCC(N)=O)C(=O)N[C@@H](CCCN=C(N)N)CN[C@@H](Cc1ccc(O)cc1)C(N)=O)[C@@H](C)O)C(C)C | 0.00019 | – | – | – | –
4 | Ac-ASLRHYLWLVTRQRY-NH2 | – | 7.00 | 6.80 | 6.12 | –
5 | CC(=O)N[C@@H](C)C(=O)N[C@@H](CO)C(=O)N[C@@H](CSSC[C@H](NC(=O)[C@H](CO)NC(=O)[C@H](C)NC(C)=O)C(=O)N[C@@H](CCCNC(=N)N)C(=O)N[C@@H](Cc1cnc[nH]1)C(=O)N[C@@H](Cc1ccc(O)cc1)C(=O)N[C@@H](CC(C)C)C(=O)N[C@@H](CC(N)=O)C(=O)N[C@@H](CC(C)C)C(=O)N[C@H](C(=O)N[C@H](C(=O)N[C@@H](CCCNC(=N)N)C(=O)N[C@@H](CCC(N)=O)C(=O)N[C@@H](CCCNC(=N)N)C(=O)N[C@@H](Cc1ccc(O)cc1)C(N)=O)[C@@H](C)O)C(C)C)C(=O)N[C@@H](CCCNC(=N)N)C(=O)N[C@@H](Cc1cnc[nH]1)C(=O)N[C@@H](Cc1ccc(O)cc1)C(=O)N[C@@H](CC(C)C)C(=O)N[C@@H](CC(N)=O)C(=O)N[C@@H](CC(C)C)C(=O)N[C@H](C(=O)N[C@H](C(=O)N[C@@H](CCCNC(=N)N)C(=O)N[C@@H](CCC(N)=O)C(=O)N[C@@H](CCCNC(=N)N)C(=O)N[C@@H](Cc1ccc(O)cc1)C(N)=O)[C@@H](C)O)C(C)C (I: Ac-ASCRHYLNLVTRQRY-NH2 / II: Ac-ASCRHYLNLVTRQRY-NH2; disulfide I:3-II:3) [listing 1 of 2 here] | 0.000365 | – | – | – | –
6 | Ac-ASLRHWLNLVTRQRY-NH2 | – | 8.49 | 8.68 | 7.11 | –
7 | CC(=O)N[C@@H](C)C(=O)N[C@@H](CO)C(=O)N[C@@H](CC(C)C)C(=O)N[C@@H](CCCN=C(N)N)C(=O)N[C@@H](Cc1c[nH]cn1)C(=O)N[C@@H](Cc1ccc(-c2ccccc2)cc1)C(=O)N[C@@H](CC(C)C)C(=O)N[C@@H](CC(N)=O)C(=O)N[C@@H](CC(C)C)C(=O)N[C@H](C(=O)N[C@H](C(=O)N[C@@H](CCCN=C(N)N)C(=O)N[C@@H](CCC(N)=O)C(=O)N[C@@H](CCCN=C(N)N)C(=O)N[C@@H](Cc1ccc(O)cc1)C(N)=O)[C@@H](C)O)C(C)C (Ac-ASLRH[Bip]LNLVTRQRY-NH2) | – | 8.62 | 7.85 | 6.55 | –
8 | Ac-ASLRHYWNLVTRQRY-NH2 | – | 9.22 | 8.68 | 6.40 | –
9 | CC(=O)N[C@@H](C)C(=O)N[C@@H](CO)C(=O)N[C@@H](CC(C)C)C(=O)N[C@@H](CCCN=C(N)N)C(=O)N[C@@H](Cc1c[nH]cn1)C(=O)N[C@@H](Cc1ccc(O)cc1)C(=O)N[C@@H](CC(C)C)C(=O)N[C@@H](CC(N)=O)C(=O)N[C@@H](Cc1c[nH]c2ccccc12)C(=O)N[C@H](C(=O)N[C@H](C(=O)N[C@@H](CCCN=C(N)N)C(=O)N[C@@H](CCC(N)=O)C(=O)N[C@@H](CCCN=C(N)N)C(=O)N[C@@H](Cc1ccc(O)cc1)C(N)=O)[C@@H](C)O)C(C)C | 2.1e-06 | – | 9.01 | 6.60 | 9.22
10 | CCCC[C@H](NC(=O)[C@H](CO)NC(=O)[C@H](C)NC(C)=O)C(=O)N[C@@H](CCCN=C(N)N)C(=O)N[C@@H](Cc1c[nH]cn1)C(=O)N[C@@H](Cc1ccc(O)cc1)C(=O)N[C@@H](CCCC)C(=O)N[C@@H](CC(N)=O)C(=O)N[C@@H](Cc1c[nH]c2ccccc12)C(=O)N[C@@H](CCC)C(=O)N[C@H](C(=O)N[C@@H](CCCN=C(N)N)C(=O)N[C@@H](CCC(N)=O)C(=O)N[C@@H](CCCN=C(N)N)CN[C@@H](Cc1ccc(O)cc1)C(N)=O)[C@@H](C)O | 5.9e-05 | – | 8.76 | 5.80 | 9.51
11 | CC(=O)N[C@@H](C)C(=O)N[C@@H](CO)C(=O)N[C@H](CN[C@@H](CCCNC(=N)N)C(=O)N[C@@H](Cc1cnc[nH]1)C(=O)N[C@@H](Cc1ccc(O)cc1)C(=O)N[C@@H](CC(C)C)C(=O)N[C@@H](CC(N)=O)C(=O)N[C@@H](CC(C)C)C(=O)N[C@H](C(=O)N[C@H](C(=O)N[C@@H](CCCNC(=N)N)C(=O)N[C@@H](CCC(N)=O)C(=O)N[C@@H](CCCNC(=N)N)C(=O)N[C@@H](Cc1ccc(O)cc1)C(N)=O)[C@@H](C)O)C(C)C)CC(C)C (H-[X3]([Ser-Ala-Ac])HYLNLVTRQRY-NH2) | – | – | 7.23 | 6.13 | 8.56
12 | CC(=O)N[C@@H](C)C(=O)N[C@@H](CO)C(=O)N[C@@H](CC(C)C)C(=O)N[C@@H](CCCN=C(N)N)C(=O)N[C@@H](Cc1c[nH]cn1)C(=O)N[C@@H](Cc1ccc(O)cc1)C(=O)N[C@@H](CC(C)C)C(=O)N[C@@H](CC(N)=O)C(=O)N[C@@H](CC(C)C)C(=O)N[C@H](C(=O)N[C@H](C(=O)N[C@@H](CCCN=C(N)N)C(=O)N[C@@H](CCC(N)=O)C(=O)N[C@@H](CCCN=C(N)N)CN[C@@H](Cc1ccc(O)cc1)C(N)=O)[C@@H](C)O)C(C)C (Ac-ASLRHYLNLVTRQ-{Argψ(CH2NH)TyrNH2}) | – | – | 8.88 | < 5.00 | 10.30
13 | CC(=O)N[C@@H](C)C(=O)N[C@@H](CO)C(=O)N[C@@H](CC(C)C)C(=O)N[C@@H](CCCN=C(N)N)CN[C@@H](Cc1c[nH]cn1)C(=O)N[C@@H](Cc1ccc(O)cc1)C(=O)N[C@@H](CC(C)C)C(=O)N[C@@H](CC(N)=O)C(=O)N[C@@H](CC(C)C)C(=O)N[C@H](C(=O)N[C@H](C(=O)N[C@@H](CCCN=C(N)N)C(=O)N[C@@H](CCC(N)=O)C(=O)N[C@@H](CCCN=C(N)N)C(=O)N[C@@H](Cc1ccc(O)cc1)C(N)=O)[C@@H](C)O)C(C)C (H-[X4]([Leu-Ser-Ala-Ac])YLNLVTRQRY-NH2) | – | – | 7.39 | < 6.00 | 8.37
14 | CC(=O)N[C@@H](C)C(=O)N[C@@H](CO)C(=O)N[C@@H](CSSC[C@H](NC(=O)[C@H](CO)NC(=O)[C@H](C)NC(C)=O)C(=O)N[C@@H](CCCNC(=N)N)C(=O)N[C@@H](Cc1cnc[nH]1)C(=O)N[C@@H](Cc1ccc(O)cc1)C(=O)N[C@@H](CC(C)C)C(=O)N[C@@H](CC(N)=O)C(=O)N[C@@H](CC(C)C)C(=O)N[C@H](C(=O)N[C@H](C(=O)N[C@@H](CCCNC(=N)N)C(=O)N[C@@H](CCC(N)=O)C(=O)N[C@@H](CCCNC(=N)N)C(=O)N[C@@H](Cc1ccc(O)cc1)C(N)=O)[C@@H](C)O)C(C)C)C(=O)N[C@@H](CCCNC(=N)N)C(=O)N[C@@H](Cc1cnc[nH]1)C(=O)N[C@@H](Cc1ccc(O)cc1)C(=O)N[C@@H](CC(C)C)C(=O)N[C@@H](CC(N)=O)C(=O)N[C@@H](CC(C)C)C(=O)N[C@H](C(=O)N[C@H](C(=O)N[C@@H](CCCNC(=N)N)C(=O)N[C@@H](CCC(N)=O)C(=O)N[C@@H](CCCNC(=N)N)C(=O)N[C@@H](Cc1ccc(O)cc1)C(N)=O)[C@@H](C)O)C(C)C (I: Ac-ASCRHYLNLVTRQRY-NH2 / II: Ac-ASCRHYLNLVTRQRY-NH2; disulfide I:3-II:3) [listing 2 of 2 here] | – | – | 9.41 | 6.96 | 9.20
15 | CCCC[C@H](NC(=O)[C@H](CO)NC(=O)[C@H](C)NC(C)=O)C(=O)N[C@@H](CCCNC(=N)N)C(=O)N[C@@H](Cc1cnc[nH]1)C(=O)N[C@@H](Cc1ccc(O)cc1)C(=O)N[C@@H](CCCC)C(=O)N[C@@H](CC(N)=O)C(=O)N[C@@H](Cc1c[nH]c2ccccc12)C(=O)N[C@@H](CCC)C(=O)N[C@H](C(=O)N[C@@H](CCCNC(=N)N)C(=O)N[C@@H](CCC(N)=O)C(=O)N[C@@H](CCCNC(=N)N)C(=O)N[C@@H](Cc1ccc(O)cc1)C(N)=O)[C@@H](C)O | – | – | 8.43 | 6.74 | 9.25
16 | Ac-ASLRAFLNLVTRQRY-NH2 | – | – | 8.42 | 6.17 | 8.28
17 | CC(=O)N[C@@H](C)C(=O)N[C@@H](CO)C(=O)N[C@@H](CC(C)C)C(=O)N[C@@H](CCCNC(=N)N)C(=O)N[C@@H](Cc1cnc[nH]1)C(=O)N[C@@H](Cc1c[nH]c2ccccc12)C(=O)N[C@@H](CC(C)C)C(=O)N[C@@H](CC(N)=O)C(=O)N[C@@H](CC(C)C)C(=O)N[C@H](C(=O)N[C@H](C(=O)N[C@@H](CCCNC(=N)N)C(=O)N[C@@H](CCC(N)=O)C(=O)N[C@@H](CCCNC(=N)N)CN[C@@H](Cc1ccc(O)cc1)C(N)=O)[C@@H](C)O)C(C)C (Ac-ASLRHWLNLVTRQ-{Argψ(CH2NH)TyrNH2}) | – | – | 8.98 | < 6.00 | 8.95
